In ChEMBL document CHEMBL1130218, “Potent anandamide analogs: the effect of changing the length and branching of the end pentyl chain” (J Med Chem, 1997):
Calls of active or inactive are those of the source. The rule behind the calls is not given here.

Columns and labels:
Mus musculus [1] = organism: Mus musculus; assay: Inhibition of spontaneous activity (SA) in mice; assay type: functional
Procedure, shortened: (§1)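 Measured in the same mice as tail-flick; iv tail-vein dosing in ethanol:emulphor:saline 1:1:18, 0.1 mL/10 g. Immediately after tail-flick (about 4 min post-injection) mice placed in individual photocell cages; beam interruptions over 16 beams counted for 10 min.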

Mus musculus [2] = organism: Mus musculus; assay: Ring immobility (RI) in mice; assay type: functional
Procedure, shortened: (§2)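 Same mice as temperature test; immediately after temperature reading, mice placed on 5.5 cm ring 16 cm high and motionless time over 5 min recorded; % immobility = time/300 s × 100. iv tail-vein dosing in ethanol:emulphor:saline 1:1:18.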

Mus musculus [3] = organism: Mus musculus; assay: Antinociception as measured from the tail - flick response (TF), in mice; assay type: functional
Mus musculus [4] = organism: Mus musculus; assay: Hypothermia as measured from changes in rectal (RT) in mice; Inactive; assay type: functional, organism-based
Procedure, shortened: (§3)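 Separate group of mice; rectal temperature by thermistor probe inserted 25 mm before and 4 min after iv tail-vein injection (ethanol:emulphor:saline 1:1:18, 0.1 mL/10 g).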

Cannabinoid receptor 1 [5] = biological target: T1, Cannabinoid receptor 1 (Mus musculus, UniProt P47746); assay: Binding affinity for Cannabinoid receptor 1 in presence of phenylmethylsulfonyl fluoride (PMSF)
T1 sequence (P47746 whole entry): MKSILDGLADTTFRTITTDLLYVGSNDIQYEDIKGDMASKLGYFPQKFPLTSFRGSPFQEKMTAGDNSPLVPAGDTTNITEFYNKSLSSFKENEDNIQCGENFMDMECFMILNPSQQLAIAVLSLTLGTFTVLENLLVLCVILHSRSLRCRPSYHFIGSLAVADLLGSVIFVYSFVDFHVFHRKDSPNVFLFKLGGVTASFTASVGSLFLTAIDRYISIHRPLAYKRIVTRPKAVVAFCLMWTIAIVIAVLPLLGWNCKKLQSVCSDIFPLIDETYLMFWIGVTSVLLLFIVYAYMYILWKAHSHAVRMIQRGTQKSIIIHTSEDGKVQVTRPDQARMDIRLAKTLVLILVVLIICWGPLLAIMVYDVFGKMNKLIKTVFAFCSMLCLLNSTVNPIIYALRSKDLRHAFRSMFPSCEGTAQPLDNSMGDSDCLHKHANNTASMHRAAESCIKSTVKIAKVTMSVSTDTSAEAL
Procedure, shortened: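 Radioligand binding to P2 membranes (150 µg protein) in 50 mM Tris-HCl, 1 mM EDTA, 3 mM MgCl2, 5 mg/mL BSA, with amidase inhibitor PMSF 50 µM; final ethanol ≤0.4%. 1 h at 30 °C; nonspecific binding with 1 µM CP-55,940; terminated with ice-cold buffer and rapid filtration through PEI-treated filters.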

Mus musculus [6] = organism: Mus musculus; assay: Hypothermia as measured from changes in rectal (RT) in mice; assay type: functional; procedure, shortened: as §3
Mus musculus [7] = organism: Mus musculus; assay: Ring immobility (RI) in mice; Inactive; assay type: functional, organism-based; procedure, shortened: as §2
Mus musculus [8] = organism: Mus musculus; assay: Antinociception as measured from the tail - flick response (TF), in mice; Inactive; assay type: functional, organism-based
Cannabinoid receptor 1 [9] = biological target: T1, Cannabinoid receptor 1; assay: Binding affinity for Cannabinoid receptor 1 in absence of phenylmethylsulfonyl fluoride (PMSF)
Procedure, shortened: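 Radioligand binding to P2 membranes (150 µg protein) in 50 mM Tris-HCl, 1 mM EDTA, 3 mM MgCl2, 5 mg/mL BSA; ethanolic stocks diluted, final ethanol ≤0.4%; no PMSF. 1 h at 30 °C; nonspecific binding with 1 µM CP-55,940; stopped with ice-cold buffer and rapid filtration through PEI-treated filters.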

Mus musculus [10] = organism: Mus musculus; assay: Inhibition of spontaneous activity (SA) in mice; Inactive; assay type: functional, organism-based; procedure, shortened: as §1

For `CCCCCCCC/C=C\C/C=C\C/C=C\C/C=C\CCC(C)C(=O)NCCF` (centres undefined), the ED50 (Mus musculus [1]) was 3.52 mg/kg, the ED50 (Mus musculus [2]) was 6.37 mg/kg and the ED50 (Mus musculus [3]) was 15.3 mg/kg. For the same compound, the ED50 (Mus musculus [4]) was “inactive” and the Ki (Cannabinoid receptor 1 [5]) was 0.0082 µM.
`CCCCCCC(C)(C)/C=C\C/C=C\C/C=C\C/C=C\CCC(C)C(=O)NCCF` (centres undefined) gave an ED50 (Mus musculus [6]) of 3.6 mg/kg, an ED50 (Mus musculus [1]) of 3.48 mg/kg and an ED50 (Mus musculus [2]) of 3.11 mg/kg. It also gave an ED50 (Mus musculus [3]) of 0.86 mg/kg and a Ki (Cannabinoid receptor 1 [5]) of 0.001 µM.
For `CCCCCCC/C=C\C/C=C\C/C=C\C/C=C\CCCC(=O)NCCO`, the ED50 (Mus musculus [7]) was “inactive”, the ED50 (Mus musculus [1]) was 20.4 mg/kg and the ED50 (Mus musculus [8]) was “inactive”. The ED50 (Mus musculus [4]) was “inactive”, the Ki (Cannabinoid receptor 1 [5]) was 0.055 µM and the Ki (Cannabinoid receptor 1 [9]) was 1.78 µM.
`CCCCC(C)(C)C/C=C\C/C=C\C/C=C\C/C=C\CCCC(=O)NCCO` was tested, and the ED50 (Mus musculus [7]) was “inactive”, the ED50 (Mus musculus [1]) was 44.1 mg/kg and the ED50 (Mus musculus [8]) was “inactive”. For the same compound, the ED50 (Mus musculus [4]) was “inactive”, the Ki (Cannabinoid receptor 1 [5]) was 0.048 µM and the Ki (Cannabinoid receptor 1 [9]) was 0.382 µM.
For `CCCCCCC(C)/C=C\C/C=C\C/C=C\C/C=C\CCC(C)C(=O)NCCF` (centres undefined), the ED50 (Mus musculus [6]) was 0.08 mg/kg, the ED50 (Mus musculus [1]) was 1.15 mg/kg and the ED50 (Mus musculus [2]) was 2.22 mg/kg. The ED50 (Mus musculus [3]) was 1.3 mg/kg and the Ki (Cannabinoid receptor 1 [5]) was 0.0048 µM.
Work on `CCCCC/C=C\C/C=C\C/C=C\C/C=C\CCCC(=O)NCCO` [ANANDAMIDE] yielded an ED50 (Mus musculus [6]) of 26.5 mg/kg, an ED50 (Mus musculus [1]) of 17.9 mg/kg and an ED50 (Mus musculus [2]) of 19.1 mg/kg. For the same compound, the ED50 (Mus musculus [3]) was 6.2 mg/kg.
`CCCCCCC(C)(C)/C=C\C/C=C\C/C=C\C/C=C\CCCC(=O)NCCO` gave an ED50 (Mus musculus [6]) of 7.49 mg/kg, an ED50 (Mus musculus [1]) of 2.17 mg/kg and an ED50 (Mus musculus [2]) of 1.17 mg/kg. The ED50 (Mus musculus [3]) was 2.16 mg/kg and the Ki (Cannabinoid receptor 1 [5]) was 0.007 µM.
In the case of `CCCCC/C=C\C/C=C\C/C=C\C/C=C\CCC(C)C(=O)NCCF` (centres undefined), the ED50 (Mus musculus [6]) is reported as 2.73 mg/kg, the ED50 (Mus musculus [1]) is reported as 4.78 mg/kg and the ED50 (Mus musculus [2]) is reported as 1.6 mg/kg. It also gave an ED50 (Mus musculus [3]) of 6.99 mg/kg, a Ki (Cannabinoid receptor 1 [5]) of 0.0057 µM and a Ki (Cannabinoid receptor 1 [9]) of 0.015 µM.
With `CCCCCC(C)C/C=C\C/C=C\C/C=C\C/C=C\CCCC(=O)NCCO` (centres undefined) the ED50 (Mus musculus [6]) was 12.2 mg/kg, the ED50 (Mus musculus [1]) was 6.22 mg/kg and the ED50 (Mus musculus [2]) was 5.29 mg/kg. For the same compound, the ED50 (Mus musculus [3]) was 5.48 mg/kg, the Ki (Cannabinoid receptor 1 [5]) was 0.011 µM and the Ki (Cannabinoid receptor 1 [9]) was 0.051 µM.
For `CCCCCC/C=C\C/C=C\C/C=C\C/C=C\CCCC(=O)NCCO`, the ED50 (Mus musculus [7]) was “inactive”, the ED50 (Mus musculus [8]) was “inactive” and the ED50 (Mus musculus [4]) was “inactive”. For the same compound, the Ki (Cannabinoid receptor 1 [5]) was 0.024 µM, the Ki (Cannabinoid receptor 1 [9]) was 3.06 µM and the ED50 (Mus musculus [10]) was “inactive”.
For `CCCCCCCC/C=C\C/C=C\C/C=C\C/C=C\CCCC(=O)NCCO`, the ED50 (Mus musculus [8]) was “inactive”, the Ki (Cannabinoid receptor 1 [5]) was 0.018 µM and the Ki (Cannabinoid receptor 1 [9]) was 0.156 µM. For the same compound, the ED50 (Mus musculus [10]) was “inactive”.
With `CCCCCCCC(C)(C)/C=C\C/C=C\C/C=C\C/C=C\CCC(C)C(=O)NCCF` (centres undefined) the ED50 (Mus musculus [1]) was 20.3 mg/kg, the ED50 (Mus musculus [2]) was 33.3 mg/kg and the ED50 (Mus musculus [3]) was 12.8 mg/kg. For the same compound, the ED50 (Mus musculus [4]) was “inactive” and the Ki (Cannabinoid receptor 1 [5]) was 0.014 µM.
In the case of `CCCCCc1cc(O)c2c(c1)OC(C)(C)C1CCC(C)=C[C@@H]21` (single isomer, unassigned) [DRONABINOL], the ED50 (Mus musculus [6]) is reported as 1.4 mg/kg, the ED50 (Mus musculus [1]) is reported as 1 mg/kg and the ED50 (Mus musculus [2]) is reported as 1.5 mg/kg. It also gave an ED50 (Mus musculus [3]) of 1.4 mg/kg.
Compound `CCCCCC(C)(C)C/C=C\C/C=C\C/C=C\C/C=C\CCCC(=O)NCCO` has an ED50 (Mus musculus [6]) of 9.38 mg/kg, an ED50 (Mus musculus [1]) of 3.36 mg/kg and an ED50 (Mus musculus [2]) of 5.05 mg/kg. For the same compound, the ED50 (Mus musculus [3]) was 57.3 mg/kg, the Ki (Cannabinoid receptor 1 [5]) was 0.019 µM and the Ki (Cannabinoid receptor 1 [9]) was 0.039 µM.
`CCCCCCCCC/C=C\C/C=C\C/C=C\C/C=C\CCCC(=O)NCCO` was tested, and the ED50 (Mus musculus [1]) was 7.35 mg/kg, the ED50 (Mus musculus [2]) was 5.13 mg/kg and the ED50 (Mus musculus [3]) was 14.4 mg/kg. For the same compound, the ED50 (Mus musculus [4]) was “inactive”, the Ki (Cannabinoid receptor 1 [5]) was 0.025 µM and the Ki (Cannabinoid receptor 1 [9]) was 0.079 µM.
`CCCCCC(C)C/C=C\C/C=C\C/C=C\C/C=C\CCC(C)C(=O)NCCF` (centres undefined) showed an ED50 (Mus musculus [6]) of 0.24 mg/kg, an ED50 (Mus musculus [1]) of 2.09 mg/kg and an ED50 (Mus musculus [2]) of 2.67 mg/kg. For the same compound, the ED50 (Mus musculus [3]) was 4.08 mg/kg and the Ki (Cannabinoid receptor 1 [5]) was 0.0033 µM.
For `CCCCCC(C)(C)C/C=C\C/C=C\C/C=C\C/C=C\CCC(C)C(=O)NCCF` (centres undefined), the ED50 (Mus musculus [6]) was 76.2 mg/kg, the ED50 (Mus musculus [1]) was 3.14 mg/kg and the ED50 (Mus musculus [2]) was 11.4 mg/kg. For the same compound, the ED50 (Mus musculus [3]) was 4.12 mg/kg and the Ki (Cannabinoid receptor 1 [5]) was 0.0077 µM.
